Assay results reported in ChEMBL document CHEMBL4428077, “Synthesis and Biological Evaluation of N-((1-(4-(Sulfonyl)piperazin-1-yl)cycloalkyl)methyl)benzamide Inhibitors of Glycine Transporter-1” (J Med Chem, 2016).
Values belong to the compound of their own block, whether it stands above or below them. Active and inactive are the calls of the source. The rule behind the calls is not given here.

Experiments:
[1] = target: T1, Sodium- and chloride-dependent glycine transporter 1 (Homo sapiens) (UniProt P48067); test: Competitive inhibition of glycine transporter-1 (unknown origin) expressed in HEK293 cells at 0.62 to 17 nM in presence of [3H]glycine by scintillation proximity assay; type: cell-based
T1 sequence (whole entry): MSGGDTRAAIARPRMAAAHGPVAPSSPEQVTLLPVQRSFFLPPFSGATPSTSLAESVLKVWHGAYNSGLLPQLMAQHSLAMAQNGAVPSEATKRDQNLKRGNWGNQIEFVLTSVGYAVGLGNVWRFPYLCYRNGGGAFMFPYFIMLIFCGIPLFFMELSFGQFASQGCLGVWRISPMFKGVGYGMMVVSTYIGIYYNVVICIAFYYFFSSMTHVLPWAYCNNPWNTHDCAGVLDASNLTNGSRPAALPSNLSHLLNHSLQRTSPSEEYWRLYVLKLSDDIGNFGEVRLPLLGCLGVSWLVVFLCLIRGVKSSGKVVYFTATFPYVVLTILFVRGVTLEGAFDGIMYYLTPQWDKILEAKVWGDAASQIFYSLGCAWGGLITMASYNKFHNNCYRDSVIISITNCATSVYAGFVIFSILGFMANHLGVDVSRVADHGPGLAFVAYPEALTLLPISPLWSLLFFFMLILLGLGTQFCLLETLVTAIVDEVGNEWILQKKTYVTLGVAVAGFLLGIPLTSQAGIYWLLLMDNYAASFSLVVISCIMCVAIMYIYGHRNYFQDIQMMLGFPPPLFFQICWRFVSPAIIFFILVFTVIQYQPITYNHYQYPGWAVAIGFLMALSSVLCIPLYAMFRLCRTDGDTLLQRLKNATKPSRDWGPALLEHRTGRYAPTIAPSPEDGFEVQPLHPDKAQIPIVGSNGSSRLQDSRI
In short: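 Whole-cell SPA glycine transport with transfected HEK-293 cells expressing GlyT-1. Increasing [³H]-glycine concentrations were run at several fixed inhibitor concentrations to derive B_max and K_d for glycine and judge the binding mode.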

[2] = target: T2, Sodium- and chloride-dependent glycine transporter 1 (Homo sapiens, UniProt P48067); test: Inhibition of glycine transporter-1B in human JAR cells assessed as reduction in [14C]glycine uptake preincubated for 10 mins followed by [14C]glycine addition measured after 3 hrs by scintillation proximity assay; type: cell-based
T2 sequence (P48067 whole entry): T1 sequence (whole entry)
In short: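 Whole-cell SPA in JAR cells, which endogenously express hGlyT-1b. Cells (50,000 per well) were attached overnight in RPMI/10% FBS at 37 °C, 5% CO₂. [¹⁴C]glycine was then added and incubated 3 h at 37 °C. The assay window was set with unlabeled glycine. A reference standard ran on each plate. IC₅₀ values are means of n ≥ 2.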

[3] = Metabolic stability in human liver microsomes assessed as parent compound remaining at 3 uM incubated for 15 mins by LC-MS analysis; type: ADME, Microsome; details: for remaining at 0.25 h, 3 µM: liver microsomes, read-out: Stability
In short: (§1)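 Liver microsomes incubated with compound at 3 μM for 15 min. Parent compound remaining was quantified by LC-MS.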

[4] = Metabolic stability in rat liver microsomes assessed as parent compound remaining at 3 uM incubated for 15 mins by LC-MS analysis; type: ADME, Microsome; details: liver microsomes, read-out: Stability; in short: as §1
[5] = target: T3, Sodium- and chloride-dependent glycine transporter 2 (Homo sapiens, UniProt Q9Y345); test: Inhibition of human glycine transporter-2 expressed in HEK293 cells assessed as reduction in [14C]glycine uptake preincubated for 10 mins followed by [14C]glycine addition measured after 3 hrs by scintillation proximity assay; type: cell-based
T3 sequence (Q9Y345 whole entry): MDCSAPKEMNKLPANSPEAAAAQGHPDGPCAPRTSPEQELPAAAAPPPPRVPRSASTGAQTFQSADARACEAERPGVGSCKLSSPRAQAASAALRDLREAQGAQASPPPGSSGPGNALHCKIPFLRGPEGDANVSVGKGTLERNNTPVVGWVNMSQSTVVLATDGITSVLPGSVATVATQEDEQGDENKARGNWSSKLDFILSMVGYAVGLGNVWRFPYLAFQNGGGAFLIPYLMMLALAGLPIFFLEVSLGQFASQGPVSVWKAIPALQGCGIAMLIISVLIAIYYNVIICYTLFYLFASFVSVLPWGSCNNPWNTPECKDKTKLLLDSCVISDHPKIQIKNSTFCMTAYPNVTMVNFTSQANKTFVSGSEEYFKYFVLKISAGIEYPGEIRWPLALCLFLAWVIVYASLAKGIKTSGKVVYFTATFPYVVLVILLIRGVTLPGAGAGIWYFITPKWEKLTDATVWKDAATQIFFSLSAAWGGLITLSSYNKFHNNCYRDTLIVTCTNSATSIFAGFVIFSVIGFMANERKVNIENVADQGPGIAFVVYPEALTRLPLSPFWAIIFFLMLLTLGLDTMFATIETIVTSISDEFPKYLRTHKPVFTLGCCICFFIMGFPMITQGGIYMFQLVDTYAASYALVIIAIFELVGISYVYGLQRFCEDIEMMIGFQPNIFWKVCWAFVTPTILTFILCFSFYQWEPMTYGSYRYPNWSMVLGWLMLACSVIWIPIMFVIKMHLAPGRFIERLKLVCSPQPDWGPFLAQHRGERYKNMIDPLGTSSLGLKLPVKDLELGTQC
In short: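 HEK293 cells stably transfected with GlyT-2 (Geneticin-selected polyclonal population) were plated on poly-L-lysine-coated plates in DMEM/10% FBS and incubated overnight. The [¹⁴C]glycine uptake SPA was then run as for JAR cells: uptake buffer, 10 min room-temperature preincubation, 3 h incubation at 37 °C.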

[6] = Intrinsic clearance in human liver microsomes at 3 uM incubated up to 60 mins by LC-MS analysis; type: ADME, Microsome; details: read-out: CLH
In short: (§2)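 Liver microsomes with a cofactor regeneration system and compound at 3 μM, incubated at 37 °C. Reactions were stopped at 0, 5, 15, 30, 45 and 60 min, in duplicate. Compound remaining was measured by LC-MS. ln(%remaining) was plotted against time, and the slope was normalized to protein to give CL_int. Testosterone at 10 μM served as control.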

[7] = Intrinsic clearance in rat liver microsomes at 3 uM incubated up to 60 mins by LC-MS analysis; type: ADME, Microsome; details: read-out: CLH; in short: as §2

Compound: CN(CC[C@@H](Oc1ccc(-c2ccccc2)cc1)c1ccc(F)cc1)CC(=O)O
- inhibition [1]: inactive

Compound: Cn1cc(S(=O)(=O)N2CCN(C3(CNC(=O)c4c(F)cccc4F)CCC(F)(F)CC3)CC2)nn1
- IC50 [2]: 5.1 nM
- remaining at 0.25 h, 3 µM [3]: 64%
- remaining at 0.25 h, 3 µM [4]: 95%

Compound: Cn1cc(S(=O)(=O)N2CCN(C3(CNC(=O)c4ccc(Cl)cc4Cl)CCCCC3)CC2)cn1
- IC50 [2]: 146 nM
- IC50 [5]: > 75000 nM

Compound: CCCS(=O)(=O)N1CCN(C2(CNC(=O)c3c(Cl)cccc3Cl)CCC(F)(F)CC2)CC1
- IC50 [2]: 42.4 nM
- IC50 [5]: > 75000 nM
- microsomal CLint at 3 µM [6]: 3.8 µL/min/mg
- microsomal CLint at 3 µM [7]: 4.3 µL/min/mg

Compound: Cn1cnc(S(=O)(=O)N2CCN(C3(CNC(=O)c4ccc(F)cc4Cl)CCC(F)(F)CC3)CC2)c1
- IC50 [2]: 5.09 nM
- remaining at 0.25 h, 3 µM [3]: 85%
- remaining at 0.25 h, 3 µM [4]: 100%

Compound: CC(NC(=O)c1ccc(C(F)(F)F)cc1Cl)C1(N2CCN(S(=O)(=O)c3cn(C)nn3)CC2)CCC(F)(F)CC1.Cl (single isomer, unassigned; (-))
- Stability ([3]; microsomes, 0.25 h, 3 µM): 51%

Compound: Cn1cnc(S(=O)(=O)N2CCN(C3(CNC(=O)c4c(Cl)cccc4Cl)CCC(F)(F)CC3)CC2)c1
- IC50 [2]: 5.56 nM
- IC50 [5]: > 75000 nM
- remaining at 0.25 h, 3 µM [3]: 22%
- remaining at 0.25 h, 3 µM [4]: 94%

Compound: Cn1cnc(S(=O)(=O)N2CCN(C3(CNC(=O)c4ccc(Cl)cc4Cl)CCC(F)(F)CC3)CC2)c1
- IC50 [2]: 5.29 nM
- IC50 [5]: > 75000 nM
- remaining at 0.25 h, 3 µM [3]: 30%
- remaining at 0.25 h, 3 µM [4]: 88%

The remaining compounds from weak to strong by IC50 [2], led by results:

- IC50 [2]: 2.35 nM
- IC50 [5]: > 75000 nM
- remaining at 0.25 h, 3 µM [3]: 60%
- remaining at 0.25 h, 3 µM [4]: 90%
Compound: Cn1cnc(S(=O)(=O)N2CCN(C3(CNC(=O)c4ccc(C(F)(F)F)cc4Cl)CCC(F)(F)CC3)CC2)c1

- IC50 [2]: 1.54 nM
- IC50 [5]: > 75000 nM
- remaining at 0.25 h, 3 µM [3]: 0%
Compound: Cn1cc(S(=O)(=O)N2CCN(C3(CNC(=O)c4ccc(Cl)cc4Cl)CCCCC3)CC2)nn1

- IC50 [2]: 1.49 nM
- IC50 [5]: > 75000 nM
- remaining at 0.25 h, 3 µM [3]: 9.2%
- remaining at 0.25 h, 3 µM [4]: 91%
Compound: Cn1cnc(S(=O)(=O)N2CCN(C3(CNC(=O)c4c(Cl)cccc4OC(F)(F)F)CCC(F)(F)CC3)CC2)c1

- IC50 [2]: 1.14 nM
- remaining at 0.25 h, 3 µM [3]: 69%
- remaining at 0.25 h, 3 µM [4]: 100%
Compound: Cn1cc(S(=O)(=O)N2CCN(C3(CNC(=O)c4ccc(F)cc4Cl)CCC(F)(F)CC3)CC2)nn1

- IC50 [2]: 0.733 nM
- remaining at 0.25 h, 3 µM [3]: 64%
- remaining at 0.25 h, 3 µM [4]: 95%
Compound: Cn1cc(S(=O)(=O)N2CCN(C3(CNC(=O)c4ccc(C(F)(F)F)cc4C(F)(F)F)CCC(F)(F)CC3)CC2)nn1
